Beta2AR agonist = activates human beta-2 adrenergic receptor causing internalization. P07550. Am2.2-beta2AR cells, FAP receptor internalization, flow cytometry. response, % (test concentration not listed). hit rate 0.43% among 340,000. AID 504454;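 active = response above a set limit, near 3 SD of response in nonfluorescent compounds, cut at about 42% in these data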
MC4R ag barr = human MC4R agonism via beta-arrestin | activation, % at 8.9 µM | hit rate 0.98% among 360,000 | P32245 | U2OS MC4R beta-arrestin complementation, luminescence; percent of melanotan II response, DMSO zero | AID 540308;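 active = activation above a per-plate cutoff, the mean activation of sample wells on that plate plus 3 SD, cut at about 8% in these data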
HTR2A ag = activates the mouse 5-HT2A serotonin receptor. activation, % at 7.6 µM. hit rate 0.66% among 360,000. P35363. AID 624169. CHO-K1 mHTR2A beta-arrestin complementation, luminescence; percent of 30 µM serotonin response;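 active = activation above a run cutoff, the mean activation of all tested compounds plus 3 SD, cut at about 14% in these data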
Target sequence (P35363 whole entry, looked up): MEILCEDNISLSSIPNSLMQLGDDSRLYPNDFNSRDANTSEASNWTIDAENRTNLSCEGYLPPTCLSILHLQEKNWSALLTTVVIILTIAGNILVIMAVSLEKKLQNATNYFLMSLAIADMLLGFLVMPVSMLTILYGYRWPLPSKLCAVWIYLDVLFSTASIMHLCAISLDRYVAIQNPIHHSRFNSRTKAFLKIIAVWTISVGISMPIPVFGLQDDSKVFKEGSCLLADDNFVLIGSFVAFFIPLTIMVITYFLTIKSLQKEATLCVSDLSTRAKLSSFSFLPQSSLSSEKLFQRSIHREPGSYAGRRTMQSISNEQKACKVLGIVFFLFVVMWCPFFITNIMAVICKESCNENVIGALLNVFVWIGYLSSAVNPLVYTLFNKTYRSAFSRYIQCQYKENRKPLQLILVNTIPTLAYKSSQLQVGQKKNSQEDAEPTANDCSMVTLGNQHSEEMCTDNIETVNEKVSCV
MC4R antag cAMP = antagonists of human melanocortin 4 receptor (MC4R) | AID 540295 | P32245 | MC4R-expressing cells, MTII-stimulated cAMP, LANCE TR-FRET | hit rate 0.48% among 360,000 | inhibition, % at 6.5 µM;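 active = inhibition above its plate's cutoff, the mean of tested wells on that plate plus 3 SD, cut at about 29% in these data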
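material = U2OS cells stably expressing human melanocortin 4 receptor (MC4R) | also added = Melanotan II challenge | dosing = single nominal compound dose of 6.5 µM | detection = TR-FRET with Eu-cAMP and labeled anti-cAMP, 671 nm | replication = singlicate | timing = compound 30 min, challenge 1 h, detection 1 h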
TAAR1 antag = antagonists of human TAAR1; Q96RJ0; CHO RD-HGA16 TAAR1, Fluo-8 calcium fluorescence, antagonist; inhibition, % at 3 µM; hit rate 1.5% among 360,000;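 active = inhibition above a per-plate cutoff, the mean inhibition of test compounds on that plate plus 3 SD, cut at about 49% in these data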
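Assay system: CHO-derived RD-HGA16 cells stably expressing human TAAR1 plus Gα16. Timing: 140 s kinetic read after compound, 140 s after agonist. Technique: kinetic Fluo-8 calcium fluorescence measurement. Measure: % inhibition of agonist calcium response.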
TAAR1 agonist = agonists of human TAAR1; Q96RJ0; CHO RD-HGA16 TAAR1, Fluo-8 calcium fluorescence; vehicle wells 0%, saturating PEA agonist 100%; activation, % at 3 µM; hit rate 0.99% among 360,000; AID 624467;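 active = activation above the mean activation of all test compounds in the run plus 3 SD, cut at about 38% in these data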
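Signal – calcium-sensitive Fluo-8 signal, excitation 470-495, emission 515-575 nm · System – RD-HGA16 (CHO) cells co-expressing Gα16 and hTAAR1 · Incubation – 17-24 h seeding, 75 min 37 °C dye, 30 min RT · Compound dosing – 3 µM single concentration · Repeats – no replicates (n 1)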
Each line names hits and unclear results; the compound was inactive in the other large screens. The list is not random: actives were taken first. Their share in the collection is about 4.3%.

C=CC[C@@H](CC(=O)N(CCO)Cc1ccccc1)C(=O)NCCOC(=O)[C@@H](CC=C)Cc1ccc(F)cc1	none
Cc1nn(C(=O)CNS(=O)(=O)c2ccccc2)c(C)c1Sc1ccc(Cl)cc1	MC4R ag barr 8.9
CCn1cc(C(=O)OCC(=O)c2cc(C)n(-c3cccc(C(F)(F)F)c3)c2C)c(=O)c2ccc(C)nc21	none
CC(C)n1c(CNC(=O)c2ccccc2F)nnc1SCC(=O)c1ccc(F)cc1	TAAR1 agonist 38.8
Cc1c(C(=O)N(Cc2ccccc2)C2CCS(=O)(=O)C2)oc2ccccc12 (configuration not stated)	none
Cc1ccccc1NC(=O)Nc1nc(C(N)Cc2ccccc2)cs1 (configuration not stated)	none (no result: Beta2AR agonist)
Cc1ccc(CNC(=O)Cn2c(=O)n(CC(=O)N3CCCCC3)c(=O)c3sccc32)cc1	none
CCN(CC)S(=O)(=O)c1ccc(Cl)c(C(=O)Nc2nncs2)c1	none
Cc1nc2ccc3nc(NC(=O)c4ccc5c(c4)OCCO5)sc3c2s1	none
CCOC(=O)N1CCN(C(=O)C[C@H]2C[C@@]3(C(=O)OC)C(=C[C@H](COCc4ccccc4)O[C@@H]3C)N(Cc3ccc4c(c3)OCO4)C2=O)CC1	none (no result: Beta2AR agonist, MC4R ag barr, HTR2A ag, MC4R antag cAMP)
COc1ccc(C[C@H]2CN3C(=NC[C@@H]3Cc3ccccc3)N2CCNC(=O)c2ccc(C)c(Br)c2)cc1	MC4R ag barr 23 (no result: TAAR1 antag, TAAR1 agonist)
O=C(N/N=C/c1ccc[nH]1)c1cc2ccccc2cc1O	Beta2AR agonist 46
COc1ccc(/C=C(/C(=O)c2cccs2)N2C=CC=CC2=C(C#N)C#N)cc1	Beta2AR agonist 77, TAAR1 antag 56
COc1cc2oc(=O)cc(CN3CCCCC3)c2cc1Cl	none (no result: Beta2AR agonist, MC4R ag barr, MC4R antag cAMP)
CC1CN(C)C(C)c2c1oc1ccc(N)cc21 (configuration not stated)	none
COc1ccc(C2C(C(C)=O)=C(C)N=c3s/c(=C\c4cc(C)n(C)c4C)c(=O)n32)c(OC)c1 (configuration not stated)	TAAR1 agonist 41
COC(=O)CS(=O)(=O)c1nnc([C@H](Cc2ccccc2)NC(=O)OC(C)(C)C)o1	none
CC(C)Nc1nnc(Sc2ccc(Cl)cc2[N+](=O)[O-])s1	none
COc1ccc(/C=N/NC(=O)c2ccncc2)cc1OC	none
COc1ccc(-c2cc(C(=O)N3CCCCCC3)c3ccccc3n2)cc1OC	none (no result: Beta2AR agonist)
C=CC[C@H](CC(=O)N(CCO)Cc1ccccc1)C(=O)N[C@H](COC(=O)[C@@H](CC=C)Cc1ccc(F)cc1)Cc1ccccc1	TAAR1 antag 52.1
CCc1cc2c(-c3ccccc3)cc(=O)oc2cc1OC(C)C(C)=O (configuration not stated)	TAAR1 antag 50.4
COc1ccc(CCNC(=O)C(C)OC(=O)c2nsc(Cl)c2Cl)cc1OC (configuration not stated)	none
CC(=O)Oc1cccc(NC(=O)c2cccc(C(=O)Nc3cccc(OC(C)=O)c3)c2)c1	TAAR1 antag 69
COC(=O)[C@@H]1Cc2c([nH]c3ccccc23)C(C)(C)N1C(=O)CCl	MC4R ag barr 13.1
COC(=O)CSc1cnc2ccccc2n1	none
O=[N+]([O-])c1c(NCCCO)cc(Sc2nc3ccccc3s2)c2nonc12	Beta2AR agonist 96.1 (no result: TAAR1 antag, TAAR1 agonist)
CC(C)c1ccc(NC(=O)Nc2nc(C(N)CCc3ccccc3)cs2)cc1 (configuration not stated)	TAAR1 agonist 42.4 (no result: Beta2AR agonist)
Cc1cccnc1NC(=O)c1ccc2c(c1)NC(=O)C(C)S2 (configuration not stated)	none
CC1CCC2(CC1)OCC1(CCC3(COC4(CCC(C)CC4)OC3)C1=O)CO2 (configuration not stated)	MC4R ag barr 9.2
CCOc1cccc(-c2c(C(=O)N/N=C/c3ccncc3)nnn2-c2nonc2N)c1	none
CCC1(c2ccccc2)NC(=O)N(CC(=O)N(CC(=O)Nc2ccccc2C(F)(F)F)Cc2ccco2)C1=O (configuration not stated)	TAAR1 agonist 44
CCCCCCC[C@@H](C/C=C/CCC(=O)N(C)C/C(=C/Cl)C/C(=C\C(=O)N1CC(OC)=CC1=O)OC)OC	Beta2AR agonist 93
COc1ccccc1N1CCN(c2ccc3c(c2)S(=O)(=O)c2cccc(C(=O)NCC4CC4)c2C3=O)CC1	TAAR1 antag 54 (no result: Beta2AR agonist)
CO/N=C/c1ccc(N2CCN(C(=O)c3cccc(C(F)(F)F)c3)CC2)c([N+](=O)[O-])c1	TAAR1 antag 54
O=C(c1ccoc1)N1CCN(c2cc(-c3ccncc3)nc3cc(-c4cccc(Cl)c4)nn23)CC1	MC4R ag barr 8.8 (no result: Beta2AR agonist)
Cc1ncc(CN2CCCC(C(=O)Nc3ccc(-c4cccc(F)c4)cc3)C2)n1C (configuration not stated)	none
O=C(O)c1cccc(CSc2nc(-c3ccc(Cl)cc3)cc(C(F)(F)F)n2)c1	TAAR1 antag 53.7
O=C(NCc1ccccn1)c1cc(-c2ccccc2)nc2ccccc12	none
COc1ccc(N(C)S(=O)(=O)c2cccc(C(=O)OCC(=O)c3c(N)n(C)c(=O)n(C)c3=O)c2)cc1	TAAR1 antag 73
c1ccc2c(c1)oc1c(-c3cccc4nccn34)cccc12	none (no result: Beta2AR agonist)
COC(=O)c1c(-c2ccc(OC)cc2)c2c(c3c4cc(OC)ccc4n(S(=O)(=O)c4ccc(C)cc4)c13)C(=O)N(C)C2	none (no result: Beta2AR agonist, MC4R ag barr, HTR2A ag, MC4R antag cAMP)
CCOC(=O)C1=CCC(c2ccccc2C(F)(F)F)N(S(=O)(=O)c2ccc(C)cc2)C1 (configuration not stated)	none (no result: Beta2AR agonist, MC4R ag barr, MC4R antag cAMP)
O=C(NCc1ccccn1)c1cc(-c2ccc(-c3ccccc3)cc2)nc2ccccc12	TAAR1 antag 51
O=S(=O)(NCCN1CCN(S(=O)(=O)c2ccccc2F)CC1)c1ccccc1F	none
CCOc1cc(CNC2CCCC2)cc(Cl)c1OCc1ccccc1	TAAR1 agonist 58.4
Cc1ccccc1-c1ccc2c(c1)O[C@@H](CN(C)C(=O)Nc1ccc(C(F)(F)F)cc1)[C@H](C)CN([C@@H](C)CO)S2(=O)=O	none (no result: Beta2AR agonist)
CC(=O)O[C@@H]1C=C[C@@H](C#Cc2ccc(C(C)(C)C)cc2)O[C@@H]1COC(=O)Nc1ccccc1	none (no result: Beta2AR agonist, MC4R ag barr, HTR2A ag, MC4R antag cAMP)
COC(=O)[C@]12C[C@H](CC(=O)N3CCCC3)C(=O)N(Cc3ccccc3)C1=C[C@H](C(C)C)O[C@@H]2C1CC1	none (no result: Beta2AR agonist, MC4R ag barr, HTR2A ag, MC4R antag cAMP)
COc1cccc(NC(=O)C(c2ccccc2)N2CCN(CC(=O)N3CCOCC3)CC2)c1 (configuration not stated)	none
COc1cccc(S(=O)(=O)N2CCN(Cc3ccc4c(c3)OCO4)CC2)c1	none
COC(=O)C1=C(C)N(CC2CC2)C(=NCc2cccc(C(F)(F)F)c2)N[C@H]1c1ccccc1	none (no result: TAAR1 antag, TAAR1 agonist)
COc1ccc(/C=N/NC(=O)c2ccc3ccccc3c2)cc1OS(=O)(=O)c1ccc(NC(C)=O)cc1	TAAR1 antag 74
Cc1cc(C)cc(NC(=S)NCCSc2ccc(Cl)cc2)c1	TAAR1 antag 57
COC(=O)CCC(C)C1CCC2C3CCC4CC(O)CCC4(C)C3CC(O)C12C (configuration not stated)	MC4R ag barr 9.6
Cc1ccc(-c2nc3ccccc3s2)cc1NC(=O)c1ccc2c(c1)OCO2	MC4R antag cAMP 38.0

Screening data as filed in PubChem.
